# Measurements published in ChEMBL document CHEMBL1131301, “Tyrosine kinase inhibitors. 14. Structure-activity relationships for methylamino-substituted derivatives of 4-[(3-bromophenyl)amino]-6-(methylamino)-pyrido[3,4-d]pyrimidine (PD 158780), a potent and specific inhibitor of the tyrosine kinase activity of receptors for the EGF family of growth factors” (J Med Chem, 1998).
# Columns and labels:
# [1] = Aqueous solubility ([…] degree C); format: physicochemical; conditions: for S: buffer; for solubility: water, read-out: S
# [2] = molecular target: T1, Epidermal growth factor receptor (Homo sapiens, UniProt P00533); assay: Inhibit of phosphorylation of a tyrosine/glutamic acid copolymer by epidermal growth factor receptor prepared from human A431 carcinoma cell vesicles by immunoaffinity chromatography.
# [3] = molecular target: T1, Epidermal growth factor receptor; assay: Inhibition of EGF-dependent autophosphorylation of EGF-R in A431 cells
# [4] = molecular target: T1, Epidermal growth factor receptor; assay: Inhibition of autophosphorylation of epidermal growth factor receptor in A431 cells in culture
# [5] = molecular target: T1, Epidermal growth factor receptor; assay: (§1) Inhibition of tyrosine/glutamic acid copolymer phosphorylation by epidermal growth factor receptor prepared of human A431
# [6] = molecular target: T1, Epidermal growth factor receptor; assay: as §1; remark: listed apart in the source
# [7] = molecular target: Fibroblast growth factor receptor (Homo sapiens, UniProt P22607+P11362+P22455+P21802); assay: Inhibition of fibroblast growth factor receptor(FGFR); format: functional
# Insulin receptor = Insulin receptor (Homo sapiens, UniProt P06213); assay: Inhibition of insulin receptor(IR); format: functional
# [8] = molecular target: Receptor tyrosine-protein kinase erbB-2 (Homo sapiens, UniProt P04626); assay: Inhibition of heregulin-dependent autophosphorylation of ErbB2 receptor in MDA-MB-453 cells; format: functional, cell-based
# Mus musculus [9] = assay: Difference in days for treated (T) and control (C) EGFR tumor fragments to reach 750 mg in mice at 200 mg/kg peroral dose, administration days 1-15; format: functional; conditions: route oral
# Mus musculus [10] = assay: Difference in days for treated (T) and control (C) EGFR tumor fragments to reach 750 mg in mice at 25 mg/kg ip dose, administration days 1-15; format: functional; conditions: route intraperitoneal
# MCF7 [11] = assay: Difference in days for treated (T) and control (C) MCF-7 tumor fragments to reach 750 mg in mice at 25 mg/kg ip dose, administration days 1-15; format: functional; conditions: route intraperitoneal
# A-431 [12] = assay: Ratio of treated and control A431 median tumor mass*100% in mice at 25 mg/kg peroral dose, days 7-21 administration; format: functional; conditions: route intraperitoneal, in the assay text read “intraperitoneal” for “peroral”
# Method in brief: (§2)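 Nude mice (NCr nu/nu, 18-22 g) were randomized and implanted sc with tumor fragments in the right axilla on day 0. Tumor lines were A431 epidermoid, NIH 3T3 fibroblasts transfected with human EGFR, and MCF-7 breast. Dosing was ip or oral, by average cage weight, with 6 mice/dose group. Vehicle was 6% dimethylacetamide/94% 50 mM sodium lactate pH 4.0 (suspension), or isethionate salt in water.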
# Mus musculus [13] = assay: Ratio of treated and control EGFR median tumor mass*100% in mice at 200 mg/kg peroral dose, days 1-15 administration; format: functional; conditions: route oral; method in brief: as §2
# Mus musculus [14] = assay: Ratio of treated and control EGFR median tumor mass*100% in mice at 25 mg/kg ip dose, days 1-15 administration; format: functional; conditions: route intraperitoneal; method in brief: as §2
# MCF7 [15] = assay: Ratio of treated and control MCF-7 median tumor mass*100% in mice at 25 mg/kg ip dose, days 1-15 administration; format: functional; conditions: route intraperitoneal; method in brief: as §2
# Mus musculus [16] = assay: Net reduction in EGFR tumor burden between the first and last treatments in mice at 25 mg/kg ip dose, days 1-15 administration; format: functional; conditions: route intraperitoneal
# Method in brief: (§3)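 NCr nu/nu nude mice (18-22 g) were randomized and implanted sc with A431 epidermoid, human-EGFR-transfected NIH 3T3 fibroblast, or MCF-7 breast tumor fragments in the right axilla on day 0. Dosing was ip or oral, by average cage weight, with 6 mice per dose group. Log net cell kill is the net reduction in tumor burden between the first and last treatments.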
# MCF7 [17] = assay: Net reduction in MCF-7 tumor burden between the first and last treatments in mice at 25 mg/kg ip dose, days 1-15 administration; format: functional; conditions: route intraperitoneal; method in brief: as §3
# MCF7 [18] = assay: Weight change in MCF-7 tumor bearing mice at 25 mg/kg ip dose, days 1-15 administration; format: functional; conditions: route intraperitoneal
# A-431 [19] = assay: Weight change in A431 tumor bearing mice at 25 mg/kg ip dose, days 7-21 administration; format: functional; conditions: route intraperitoneal
# Mus musculus [20] = assay: Weight change of EGFR tumor bearing mice at 200 mg/kg peroral dose, days 1-15 administration; format: functional, organism-based; set-up: dose 200 mg/kg
# Mus musculus [21] = assay: Weight change of EGFR tumor bearing mice at 25 mg/kg ip dose, days 1-15 administration; format: functional; conditions: route intraperitoneal
# [22] = Inhibition of Platelet-derived growth factor receptor (PDGFR); format: functional
# [23] = molecular target: Proto-oncogene tyrosine-protein kinase Src (Homo sapiens, UniProt P12931); assay: Inhibition of c-Src tyrosine kinase; format: functional
# Mus musculus [24] = assay: Log net cell kill of A431 tumor bearing mice at 25 mg/kg intraperitoneal dose, days 7-21 administration
# A-431 [25] = assay: Difference in days for treated (T) and control (C) A431 tumor fragments to reach 750 mg in mice at 25 mg/kg intraperitoneal dose, administration days 7-21
# Mus musculus [26] = assay: Difference in days for treated (T) and control (C) EGFR tumor fragments to reach 750 mg in mice at 38 mg/kg ip dose, administration days 1-15; format: functional; conditions: route intraperitoneal
# Mus musculus [27] = assay: Weight change of EGFR tumor bearing mice at 38 mg/kg ip dose, days 1-15 administration; format: functional; conditions: route intraperitoneal
# Mus musculus [28] = assay: Ratio of the median treated EGFR tumor mass (mg)/median control mass*100% in mice at 38 mg/kg dose, ip b.i.d. days 1-15 administration; format: functional; conditions: route intraperitoneal; method in brief: as §2
# T1 sequence (P00533 whole entry): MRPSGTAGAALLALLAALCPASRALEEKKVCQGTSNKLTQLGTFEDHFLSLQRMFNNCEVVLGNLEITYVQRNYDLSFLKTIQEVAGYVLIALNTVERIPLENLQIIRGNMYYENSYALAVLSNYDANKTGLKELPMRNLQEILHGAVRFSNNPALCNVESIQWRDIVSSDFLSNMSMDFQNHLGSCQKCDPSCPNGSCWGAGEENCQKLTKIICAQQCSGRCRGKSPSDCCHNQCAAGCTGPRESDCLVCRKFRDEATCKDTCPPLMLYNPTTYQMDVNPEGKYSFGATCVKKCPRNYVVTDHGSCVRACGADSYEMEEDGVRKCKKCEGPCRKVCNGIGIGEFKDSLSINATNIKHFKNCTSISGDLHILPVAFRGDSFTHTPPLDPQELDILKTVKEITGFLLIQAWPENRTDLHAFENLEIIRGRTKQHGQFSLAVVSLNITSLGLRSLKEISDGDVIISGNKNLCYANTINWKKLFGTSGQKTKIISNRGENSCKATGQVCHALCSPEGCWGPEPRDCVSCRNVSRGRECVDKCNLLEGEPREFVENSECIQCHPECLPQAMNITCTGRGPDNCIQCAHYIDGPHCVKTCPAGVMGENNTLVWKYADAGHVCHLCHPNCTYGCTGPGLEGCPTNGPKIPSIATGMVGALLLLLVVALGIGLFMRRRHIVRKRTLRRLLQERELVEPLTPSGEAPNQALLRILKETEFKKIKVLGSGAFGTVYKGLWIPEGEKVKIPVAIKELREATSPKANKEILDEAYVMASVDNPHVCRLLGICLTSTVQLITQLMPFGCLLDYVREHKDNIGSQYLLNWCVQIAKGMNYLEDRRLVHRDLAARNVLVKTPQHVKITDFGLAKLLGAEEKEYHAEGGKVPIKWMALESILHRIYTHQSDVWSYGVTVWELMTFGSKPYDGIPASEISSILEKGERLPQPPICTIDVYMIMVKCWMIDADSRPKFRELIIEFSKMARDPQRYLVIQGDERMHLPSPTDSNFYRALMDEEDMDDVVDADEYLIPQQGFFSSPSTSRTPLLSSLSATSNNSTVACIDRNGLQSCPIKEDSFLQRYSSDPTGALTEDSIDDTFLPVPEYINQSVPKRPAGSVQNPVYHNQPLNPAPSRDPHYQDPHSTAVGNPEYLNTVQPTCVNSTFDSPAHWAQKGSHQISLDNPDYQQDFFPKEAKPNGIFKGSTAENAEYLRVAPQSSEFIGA
# Receptor tyrosine-protein kinase erbB-2, sequence (P04626 whole entry, the tested form may be a part): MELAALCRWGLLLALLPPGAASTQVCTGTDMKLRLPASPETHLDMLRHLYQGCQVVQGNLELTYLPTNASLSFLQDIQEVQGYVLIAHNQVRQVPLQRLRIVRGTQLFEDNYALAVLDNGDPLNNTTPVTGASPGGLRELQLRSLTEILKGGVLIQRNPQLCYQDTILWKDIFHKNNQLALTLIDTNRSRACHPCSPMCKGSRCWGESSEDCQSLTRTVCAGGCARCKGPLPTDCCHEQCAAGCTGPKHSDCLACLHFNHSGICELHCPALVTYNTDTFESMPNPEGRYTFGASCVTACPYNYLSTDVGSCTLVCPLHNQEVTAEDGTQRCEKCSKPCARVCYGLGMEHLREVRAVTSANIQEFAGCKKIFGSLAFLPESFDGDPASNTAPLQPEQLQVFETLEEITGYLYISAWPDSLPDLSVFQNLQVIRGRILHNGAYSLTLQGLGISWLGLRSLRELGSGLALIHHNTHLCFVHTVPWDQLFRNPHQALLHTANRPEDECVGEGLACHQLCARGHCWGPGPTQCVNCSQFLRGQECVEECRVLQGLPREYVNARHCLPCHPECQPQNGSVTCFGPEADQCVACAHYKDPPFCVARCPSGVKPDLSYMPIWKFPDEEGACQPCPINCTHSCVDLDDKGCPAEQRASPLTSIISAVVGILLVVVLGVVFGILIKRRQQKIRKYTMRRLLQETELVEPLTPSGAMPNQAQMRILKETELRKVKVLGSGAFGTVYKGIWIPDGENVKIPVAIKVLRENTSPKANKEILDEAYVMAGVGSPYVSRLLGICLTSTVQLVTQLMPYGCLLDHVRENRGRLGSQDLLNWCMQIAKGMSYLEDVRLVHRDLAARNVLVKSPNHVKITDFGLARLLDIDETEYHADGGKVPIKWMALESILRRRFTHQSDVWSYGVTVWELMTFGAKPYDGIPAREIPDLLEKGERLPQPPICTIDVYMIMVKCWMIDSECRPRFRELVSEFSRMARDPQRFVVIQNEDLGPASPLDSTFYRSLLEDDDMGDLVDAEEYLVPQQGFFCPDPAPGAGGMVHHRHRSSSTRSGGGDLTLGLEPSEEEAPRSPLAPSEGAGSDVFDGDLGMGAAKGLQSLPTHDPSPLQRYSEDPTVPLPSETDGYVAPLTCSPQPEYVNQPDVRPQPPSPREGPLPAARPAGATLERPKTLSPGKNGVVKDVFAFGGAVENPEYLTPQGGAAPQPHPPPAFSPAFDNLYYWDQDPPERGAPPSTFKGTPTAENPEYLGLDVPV
# Insulin receptor, sequence (P06213 28-758 limits assumed): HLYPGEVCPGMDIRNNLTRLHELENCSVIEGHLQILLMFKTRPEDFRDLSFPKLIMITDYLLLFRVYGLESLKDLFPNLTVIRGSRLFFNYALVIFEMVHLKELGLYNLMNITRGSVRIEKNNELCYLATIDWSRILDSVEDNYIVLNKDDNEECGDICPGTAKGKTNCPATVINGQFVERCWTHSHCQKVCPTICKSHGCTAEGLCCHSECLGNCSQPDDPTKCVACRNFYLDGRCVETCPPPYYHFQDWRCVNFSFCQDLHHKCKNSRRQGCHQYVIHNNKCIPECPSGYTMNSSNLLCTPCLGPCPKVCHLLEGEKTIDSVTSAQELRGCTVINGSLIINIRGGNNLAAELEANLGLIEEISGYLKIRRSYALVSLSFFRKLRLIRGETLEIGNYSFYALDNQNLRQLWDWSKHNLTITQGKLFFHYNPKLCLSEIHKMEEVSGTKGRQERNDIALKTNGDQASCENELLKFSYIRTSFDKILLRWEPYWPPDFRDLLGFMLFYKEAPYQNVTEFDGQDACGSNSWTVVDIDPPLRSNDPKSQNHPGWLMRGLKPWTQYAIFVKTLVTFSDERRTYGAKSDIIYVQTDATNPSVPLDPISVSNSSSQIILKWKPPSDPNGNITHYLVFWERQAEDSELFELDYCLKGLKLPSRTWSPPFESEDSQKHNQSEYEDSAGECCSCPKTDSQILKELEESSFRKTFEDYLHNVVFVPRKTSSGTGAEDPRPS
# Insulin receptor, sequence (P06213 763-1382 limits assumed): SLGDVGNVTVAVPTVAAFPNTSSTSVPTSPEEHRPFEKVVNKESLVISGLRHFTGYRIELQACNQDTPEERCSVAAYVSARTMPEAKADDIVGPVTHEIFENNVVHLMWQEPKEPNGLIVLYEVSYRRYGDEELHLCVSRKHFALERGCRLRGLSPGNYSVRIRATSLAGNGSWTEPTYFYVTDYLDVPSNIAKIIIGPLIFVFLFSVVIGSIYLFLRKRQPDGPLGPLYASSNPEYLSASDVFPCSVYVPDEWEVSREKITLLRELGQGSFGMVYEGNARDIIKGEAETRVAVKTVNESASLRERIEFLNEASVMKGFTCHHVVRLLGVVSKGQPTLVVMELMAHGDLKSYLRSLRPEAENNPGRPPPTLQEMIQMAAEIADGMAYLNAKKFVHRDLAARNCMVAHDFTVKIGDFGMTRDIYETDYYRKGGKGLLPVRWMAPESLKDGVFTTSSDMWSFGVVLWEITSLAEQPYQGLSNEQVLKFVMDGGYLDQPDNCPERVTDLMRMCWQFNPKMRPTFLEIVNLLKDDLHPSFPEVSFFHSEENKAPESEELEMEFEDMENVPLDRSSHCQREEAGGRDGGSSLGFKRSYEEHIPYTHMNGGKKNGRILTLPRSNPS
# Proto-oncogene tyrosine-protein kinase Src, sequence (P12931 2-536 limits assumed): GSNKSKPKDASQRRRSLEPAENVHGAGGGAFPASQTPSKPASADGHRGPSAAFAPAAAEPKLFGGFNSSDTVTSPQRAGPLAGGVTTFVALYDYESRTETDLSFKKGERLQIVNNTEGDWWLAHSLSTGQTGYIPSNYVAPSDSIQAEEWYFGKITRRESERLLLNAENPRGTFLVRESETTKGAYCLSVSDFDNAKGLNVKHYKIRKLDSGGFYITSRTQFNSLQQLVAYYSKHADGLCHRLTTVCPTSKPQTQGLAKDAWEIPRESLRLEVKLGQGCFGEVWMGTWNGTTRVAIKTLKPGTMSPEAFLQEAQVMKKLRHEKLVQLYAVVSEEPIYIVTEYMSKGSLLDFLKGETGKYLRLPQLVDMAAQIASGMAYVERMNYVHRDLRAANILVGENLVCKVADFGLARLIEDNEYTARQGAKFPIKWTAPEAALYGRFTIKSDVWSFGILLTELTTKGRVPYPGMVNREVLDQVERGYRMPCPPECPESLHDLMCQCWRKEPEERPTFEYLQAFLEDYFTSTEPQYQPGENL
smiles,measurement,setting,value
Cc1cccc(Nc2ncnc3cnc(NCCc4c[nH]cn4)cc23)c1,S,[1],> 30 mM
same,IC50,[2],1.3 nM
CCN(CC)CC(O)CNc1cc2c(Nc3cccc(Br)c3)ncnc2cn1 (configuration not stated),IC50,[3],28 nM
same,IC50,[4],28 nM
same,solubility,[1],36 mM
same,IC50,[5],4.6 nM
same,IC50,[6],4.6 nM
same,IC50,[7],> 50000 nM
same,IC50,Insulin receptor,> 50000 nM
same,IC50,[8],1100 nM
same,T-C,Mus musculus [9],0 days
same,T-C,Mus musculus [10],5 days
same,T-C,MCF7 [11],3.3 days
same,T/C,A-431 [12],62%
same,T/C,Mus musculus [13],94%
same,T/C,Mus musculus [14],44%
same,T/C,MCF7 [15],77%
same,Net cell kill,Mus musculus [16],-0.9 log10
same,Net cell kill,MCF7 [17],-0.6 log10
same,Weight change,MCF7 [18],-0.3 g
same,Weight change,A-431 [19],-0.7 g
same,Weight change,Mus musculus [20],Weight gain
same,Weight change,Mus musculus [21],-0.9 g
same,IC50,[22],> 50000 nM
same,IC50,[23],> 50000 nM
same,Log net cell kill,Mus musculus [24],-0.5 log10
same,T-C,A-431 [25],5 days
CN(C)CCN(C)c1cc2c(Nc3cccc(Br)c3)ncnc2cn1,solubility,[1],39 mM
CN(CCO)CCNc1cc2c(Nc3cccc(Br)c3)ncnc2cn1,IC50,[4],27 nM
same,S,[1],> 45 mM
same,IC50,[2],1.7 nM
CN(C)CCCNc1cc2c(Nc3cccc(Br)c3)ncnc2cn1,IC50,[4],16 nM
same,solubility,[1],30 mM
same,IC50,[2],1.2 nM
OCC(O)CNc1cc2c(Nc3cccc(Br)c3)ncnc2cn1 (configuration not stated),solubility,[1],0.21 mM
same,IC50,[2],0.18 nM
O=C(O)CCNc1cc2c(Nc3cccc(Br)c3)ncnc2cn1,IC50,[4],449 nM
same,solubility,[1],38 mM
same,IC50,[2],0.27 nM
Cc1cccc(Nc2ncnc3cnc(N(C)C)cc23)c1,solubility,[1],0.02 mM
same,IC50,[2],2.8 nM
CN(C)CCCCNc1cc2c(Nc3cccc(Br)c3)ncnc2cn1,IC50,[4],19 nM
same,solubility,[1],38 mM
same,IC50,[2],1.8 nM
OCCN(CCO)CCCNc1cc2c(Nc3cccc(Br)c3)ncnc2cn1,IC50,[4],230 nM
same,solubility,[1],20 mM
same,IC50,[2],0.35 nM
CNc1cc2c(Nc3cccc(C)c3)ncnc2cn1,IC50,[4],23 nM
same,IC50,[6],0.45 nM
same,T-C,Mus musculus [26],2 days
same,Weight change,Mus musculus [27],-0.9 g
same,T/C,Mus musculus [28],68%
OCCN(CCO)CCNc1cc2c(Nc3cccc(Br)c3)ncnc2cn1,IC50,[4],71 nM
same,solubility,[1],36 mM
same,IC50,[2],0.93 nM
CN(C)c1cc2c(Nc3cccc(Br)c3)ncnc2cn1,solubility,[1],0.06 mM
CN1CCN(NCCCNc2cc3c(Nc4cccc(Br)c4)ncnc3cn2)CC1,solubility,[1],32 mM
Brc1cccc(Nc2ncnc3cnc(NCCCN4CCOCC4)cc23)c1,IC50,[4],5.9 nM
same,S,[1],> 44 mM
same,IC50,[2],1 nM
OCCNc1cc2c(Nc3cccc(Br)c3)ncnc2cn1,solubility,[1],0.02 mM
same,IC50,[2],0.19 nM
